A short description of test [1]: reducers of endogenous Her2 protein level, primary screen, SKBR3 breast tumor cells, AlphaScreen, ATP viability (AID 461;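 active = Her2 level under about 52% in both replicate screens, with viability over 70% of control, limit read from the data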;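 as to Her2 level: lower value means less Her2 protein in the cells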;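 as to viability: percent of carrier control wells set as 100% viability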). Conditions: 18-24 h, measured here: SKBR3 viability, ATP luminescence, at 10 µM. (In general: In Alpha technology, singlet oxygen from a donor bead excites a nearby acceptor bead.)
The target of test [2] is Receptor tyrosine-protein kinase erbB-2 (Homo sapiens) (UniProt P04626). Described as above. Conditions: 18-24 h, at 10 µM, stronger effect = lower value.
Chain of Receptor tyrosine-protein kinase erbB-2 (Homo sapiens) (P04626 whole entry, looked up): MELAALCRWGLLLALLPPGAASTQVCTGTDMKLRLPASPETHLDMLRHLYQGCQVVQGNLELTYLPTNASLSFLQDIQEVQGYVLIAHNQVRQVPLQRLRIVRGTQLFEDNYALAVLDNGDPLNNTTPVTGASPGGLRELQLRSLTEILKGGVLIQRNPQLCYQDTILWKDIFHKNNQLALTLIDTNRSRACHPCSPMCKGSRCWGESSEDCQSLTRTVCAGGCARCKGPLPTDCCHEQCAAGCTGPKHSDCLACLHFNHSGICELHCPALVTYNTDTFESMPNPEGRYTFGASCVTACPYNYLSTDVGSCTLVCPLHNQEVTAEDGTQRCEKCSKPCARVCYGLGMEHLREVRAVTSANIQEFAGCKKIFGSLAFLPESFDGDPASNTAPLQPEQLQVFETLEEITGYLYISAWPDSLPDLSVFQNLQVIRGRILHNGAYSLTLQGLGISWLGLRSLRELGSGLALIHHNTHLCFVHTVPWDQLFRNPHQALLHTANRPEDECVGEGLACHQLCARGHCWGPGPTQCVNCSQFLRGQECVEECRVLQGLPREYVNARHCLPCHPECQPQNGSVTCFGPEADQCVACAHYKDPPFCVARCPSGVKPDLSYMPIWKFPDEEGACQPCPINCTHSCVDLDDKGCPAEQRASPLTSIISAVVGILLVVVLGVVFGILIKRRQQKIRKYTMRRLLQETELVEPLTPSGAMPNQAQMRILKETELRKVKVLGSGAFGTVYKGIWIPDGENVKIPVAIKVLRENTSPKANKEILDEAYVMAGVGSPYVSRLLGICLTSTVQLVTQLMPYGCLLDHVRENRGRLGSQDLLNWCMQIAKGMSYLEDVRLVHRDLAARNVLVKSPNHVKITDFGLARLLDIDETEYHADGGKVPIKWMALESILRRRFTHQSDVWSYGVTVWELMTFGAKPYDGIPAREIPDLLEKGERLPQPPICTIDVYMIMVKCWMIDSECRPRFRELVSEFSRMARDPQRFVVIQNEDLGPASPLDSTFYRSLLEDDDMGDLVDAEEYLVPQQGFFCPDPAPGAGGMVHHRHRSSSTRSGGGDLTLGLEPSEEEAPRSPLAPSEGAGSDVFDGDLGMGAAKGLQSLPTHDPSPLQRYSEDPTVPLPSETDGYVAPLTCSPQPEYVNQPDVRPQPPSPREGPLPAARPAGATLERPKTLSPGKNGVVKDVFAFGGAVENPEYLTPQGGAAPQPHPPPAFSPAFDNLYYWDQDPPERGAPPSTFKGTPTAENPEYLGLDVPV
A short description of test [3]: SK-BR-3 cell growth inhibitors, pilot screen, 24 h, human (AID 572).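 Also: compound exposure lasted between 18 and 24 h rather than exactly 24 h; 100% = carrier-treated control wells.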 Conditions: SK-BR-3 viability, CellTiter-Glo luminescence, at 10 µM, stronger effect = lower value. (In general: ATP-based viability assays read luminescence as a measure of living cells.)
A short description of test [4]: HUVEC growth inhibition – cell-based, human, primary screen (AID 575;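 active = viability at or below 30% in both replicate assays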;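 also: 100% = median of untreated cell wells with 0.1% DMSO on each plate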). Conditions: HUVEC proliferation, CellTiter-Glo luminescence, 72 h; at 10 µM; stronger effect = lower value. Put shortly:
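Test system: primary human umbilical vein endothelial cells; medium: endothelial basal medium with 2% FBS plus growth supplements; dosing: 10 µM compound only; times: 72 h treatment at 37 °C; signal: CTG luminescence; read-out: % viability relative to median vehicle-well signal on each plate; control set: vehicle and MePR control wells; plate: 384-well, collagen-coated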

Test [5] can be described thus: growth inhibitors of H69AR lung tumor, primary screen, human, duplicate replicates (AID 580;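 active = viability at or under a set limit in both replicates, limit being median viability minus 3 SD, cut at about 48% in these data, passing the limit was not always enough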;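 also: 100% = mean luminescence of untreated wells and 0% = no signal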). The conditions noted are these: H69AR lung tumor cells viability, ATP luminescence, 72 h; at 10 µM; stronger effect = lower value.
A short description of test [6]: reversal of MRP1-mediated doxorubicin resistance, pilot screen, H69AR cells, doxorubicin co-treatment (AID 601;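 active = viability loss from added drug above about 55%, and viability with drug at most 40%, in both replicates, limit read from the data, passing the limit was not always enough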). Conditions: CellTiter-Glo, 72 h, at 10 µM; for differential viability (reversal): stronger effect = higher value.
The nature of test [7]: 384-well plate pilot, post-Golgi transport modulator project, inhibition of yeast transport mutant growth (AID 636; in the data active = inhibition above about 31%). The conditions noted are these: absorbance 615 nm, about 18 h, stronger effect = higher value.
The nature of test [8]: growth suppression of yeast trafficking mutant, preliminary HTS, modulators of trafficking downstream of Golgi apparatus project, 1536-format plate, OD 615 nm (AID 637; in the data active = inhibition above about 30%). The conditions noted are these: yeast transport mutant growth, absorbance 615 nm, 18 h; stronger effect = higher value.
Setting [9] is: H69AR cells + 2 uM doxorubicin, measured here: viability with 2 uM doxorubicin, stronger effect = lower value.
Setting [10] is: H69AR cells, compound alone cytotoxicity.

SMILES strings stand for the structures. Activity calls are given as the source filed them.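 The calls were made as follows, unless noted: active = viability at or below 10% of carrier control in both of two separate runs; inconclusive = viability at or below 10% in only one of the two runs; inactive = the rest.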

The viability is a read-out of living cells in per cent, often relative to untreated cells. In general, inhibition refers to the drop in the measured response relative to a control, in per cent. `O=C1CCC(=O)N1OCCCCOc1ccccc1`: the viability in test [1] is 123%; in test [3], 123% (inactive); in test [4], 107% (inactive); in test [5] it was 96.2% (inactive); in test [6] (setting [9]) it was 91%; in test [6] (setting [10]), 96.2%. For the same compound, the Her2 level in test [2] is 93% (inactive). Further, the differential viability (reversal) in test [6] (H69AR cells + 2 uM doxorubicin) was 5.21% (inactive). In addition, the inhibition in test [7] is -3.55% (inactive); in test [8], 0.48% (inactive).
On to `CCSc1ncc(C#N)c(=O)[nH]1`, for which the viability in test [1] is 117%; in test [3], 117% (inactive); in test [4] it was 96.5% (inactive); in test [5], 95% (inactive); in test [6] (setting [9]) it was 97.6%; in test [6] (setting [10]), 95%. The Her2 level in test [2] is 119% (inactive). Further, the differential viability (reversal) in test [6] (H69AR cells + 2 uM doxorubicin) is -2.66% (inactive). For the same compound, the inhibition in test [7] was -7.76% (inactive); in test [8] it was -3.28% (inactive).
For `CCOc1ccc(N(CC)C(=O)COc2cc(=O)n(C)c3ccccc23)cc1`, the viability was 84.5% in test [1]; 84.5% (inactive) in test [3]; 93.6% (inactive) in test [4]; 86.1% (inactive) in test [5]; 88.6% in test [6] (setting [9]); 86.1% in test [6] (setting [10]). Also, the Her2 level in test [2] is 86% (inactive). In addition, in test [6] (H69AR cells + 2 uM doxorubicin), the differential viability (reversal) was -2.48% (inactive). Further, the inhibition in test [7] is -3.07% (inactive); in test [8] it was 0.98% (inactive).
Regarding `COc1cc(OC)c(C2C(C#N)=C(N)OC3=C2C(=O)CC(C)(C)C3)cc1OC` (stereo not given), the viability in test [1] is 85.5%; in test [3], 85.5% (inactive); in test [4], 61.9% (inactive); in test [5], 83.2% (inactive); in test [6] (setting [9]), 84.7%; in test [6] (setting [10]), 83.2%. The Her2 level in test [2] was 106% (inactive). Besides, the differential viability (reversal) in test [6] (H69AR cells + 2 uM doxorubicin) is -1.53% (inactive). For the same compound, the inhibition in test [7] was 0.91% (inactive); in test [8], -9.02% (inactive).
Turning to `O=C(CCn1nc(-c2ccc(Cl)cc2)ccc1=O)N1CCN(c2ccccn2)CC1`, the viability was 96.5% in test [1]; 96.5% (inactive) in test [3]; 101% (inactive) in test [4]; 91.1% (inactive) in test [5]; 95.9% in test [6] (setting [9]); 91.1% in test [6] (setting [10]). In test [2], the Her2 level was 92.5% (inactive). In addition, in test [6] (H69AR cells + 2 uM doxorubicin), the differential viability (reversal) was -4.79% (inactive). Besides, the inhibition in test [7] was -3.42% (inactive); in test [8], -3.87% (inactive).
Turning to `Fc1ccc(-c2csc3nnc(SCc4cccnc4)n23)cc1`, the viability was 108% in test [1]; 108% (inactive) in test [3]; 85.7% (inactive) in test [4]; 82.9% (inactive) in test [5]; 84.9% in test [6] (setting [9]); 82.9% in test [6] (setting [10]). The Her2 level in test [2] was 112% (inactive). Moreover, in test [6] (H69AR cells + 2 uM doxorubicin), the differential viability (reversal) was -2.03% (inactive). Also, the inhibition in test [7] is -4.62% (inactive); in test [8] it was 8.33% (inactive).
Turning to `CNC(=O)c1ccc(N(Cc2ccccc2C)S(C)(=O)=O)cc1`, the viability was 98% in test [1]; 98% (inactive) in test [3]; 102% (inactive) in test [4]; 93.6% (inactive) in test [5]; 92.7% in test [6] (setting [9]); 93.6% in test [6] (setting [10]). Besides, in test [2], the Her2 level was 102% (inactive). Also, the differential viability (reversal) in test [6] (H69AR cells + 2 uM doxorubicin) is 0.93% (inactive). In addition, the inhibition in test [7] is -3.87% (inactive); in test [8], -2.95% (inactive).
In the case of `CC1(CC(=O)O)C(=O)N=C2C=CC=CN21` (stereo not given), the viability in test [1] is 93%; in test [3], 93% (inactive); in test [4] it was 97.9% (inactive); in test [5], 89.4% (inactive); in test [6] (setting [9]) it was 84.2%; in test [6] (setting [10]), 89.4%. In addition, the Her2 level in test [2] was 87.5% (inactive). In addition, the differential viability (reversal) in test [6] (H69AR cells + 2 uM doxorubicin) was 5.18% (inactive). The inhibition in test [7] was -4.93% (inactive); in test [8], 0.16% (inactive).
With `Cc1nc2ccccc2c(=O)n1CC(=O)N1CCOCC1`, the viability in test [1] was 120%; in test [3], 120% (inactive); in test [4], 107% (inactive); in test [5], 90.4% (inactive); in test [6] (setting [9]), 99.8%; in test [6] (setting [10]), 90.4%. Besides, the Her2 level in test [2] was 90.5% (inactive). In test [6] (H69AR cells + 2 uM doxorubicin), the differential viability (reversal) was -9.46% (inactive). The figures for the inhibition in test [7] and in test [8] were 0.67% (inactive) and -4.35% (inactive), respectively.
Regarding `Cc1ccc(-c2ccc(=O)n(CCC(=O)NCc3ccccn3)n2)cc1`, the viability was 94.5% in test [1]; 94.5% (inactive) in test [3]; 89.3% (inactive) in test [4]; 84.3% (inactive) in test [5]; 86.2% in test [6] (setting [9]); 84.3% in test [6] (setting [10]). The Her2 level in test [2] was 84% (inactive). Moreover, in test [6] (H69AR cells + 2 uM doxorubicin), the differential viability (reversal) is -1.96% (inactive). Besides, the inhibition is -3.95% (inactive) in test [7] and 0.81% (inactive) in test [8].
With `CCOC(=O)N1CCN(C(=O)COc2ccc(Br)cc2Cl)CC1`, the viability was 96% in test [1]; 96% (inactive) in test [3]; 117% (inactive) in test [4]; 93.7% (inactive) in test [5]; 91.2% in test [6] (setting [9]); 93.7% in test [6] (setting [10]). Besides, the Her2 level in test [2] was 112% (inactive). Also, in test [6] (H69AR cells + 2 uM doxorubicin), the differential viability (reversal) was 2.46% (inactive). The inhibition was -1.17% (inactive) in test [7] and -5.33% (inactive) in test [8].
As to `CCOC(=O)c1cccc(NC(=O)CS(=O)(=O)Cc2nc(-c3cccc(OC)c3)oc2C)c1`, the viability in test [1] is 99.5%; in test [3], 99.5% (inactive); in test [4], 95.2% (inactive); in test [5] it was 85.3% (inactive); in test [6] (setting [9]), 92.8%; in test [6] (setting [10]) it was 85.3%. For the same compound, in test [2], the Her2 level was 79% (inactive). Further, the differential viability (reversal) in test [6] (H69AR cells + 2 uM doxorubicin) is -7.47% (inactive). The inhibition in test [7] was -7.87% (inactive); in test [8], -6.61% (inactive).
Take `C/C(=C(\C#N)C(=O)NCCCN1CCOCC1)N(C)C`: the viability in test [1] is 96.5%; in test [3] it was 96.5% (inactive); in test [4], 95.2% (inactive); in test [5] it was 102% (inactive); in test [6] (setting [9]), 93.1%; in test [6] (setting [10]), 102%. In addition, in test [2], the Her2 level was 106% (inactive). Also, the differential viability (reversal) in test [6] (H69AR cells + 2 uM doxorubicin) was 8.58% (inactive). The inhibition was -1.58% (inactive) in test [7] and 5.57% (inactive) in test [8].
Regarding `CCc1nnc(NC(=O)c2cccc(C(=O)Nc3nnc(CC)s3)n2)s1`, the viability in test [1] is 53.5%; in test [3], 53.5% (inactive); in test [4], 3.29% (active); in test [5], 8.87% (active); in test [6] (setting [9]), 7.54%; in test [6] (setting [10]), 8.87%. The Her2 level in test [2] is 72% (inactive). Also, the differential viability (reversal) in test [6] (H69AR cells + 2 uM doxorubicin) is 1.33% (inactive). The inhibition in test [7] is 83.5% (active); in test [8], 73% (active).
Take `COc1ccccc1Nc1ncnc2c1cnn2-c1cccc(C)c1`: the viability was 94.5% in test [1]; 94.5% (inactive) in test [3]; 87.7% (inactive) in test [4]; 95.4% (inactive) in test [5]; 84.5% in test [6] (setting [9]); 95.4% in test [6] (setting [10]). In addition, the Her2 level in test [2] was 88.5% (inactive). Also, the differential viability (reversal) in test [6] (H69AR cells + 2 uM doxorubicin) is 10.9% (inactive). The inhibition in test [7] is -5.33% (inactive); in test [8], -8.71% (inactive).

Values taken from PubChem BioAssay.
